The text below walks through data of ChEMBL document CHEMBL2146403, “Synthesis and Antitumor Activity of Ellagic Acid Peracetate” (ACS Med Chem Lett, 2012).

Calls of active or inactive are those of the source. The rule behind the calls is not given here.

For data set [1], the system named is B16. Description: Antitumor activity against mouse B16 cells xenografted in C57BL/6 mouse assessed as tumor growth inhibition at 0.5 mg/kg, po administered for 1 week prior to tumor injection followed by treatment for additional 2 weeks relative to vehicle-treated control. The data set is classed as functional. An outline of the steps: (§1)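 Subcutaneous B16 melanoma in C57BL/6 immunocompetent mice aged 8–12 weeks. Test agent or vehicle was given daily in drinking water at 0.5 mg/kg for one week. B16 cells were then inoculated and dosing continued for 2 more weeks. At sacrifice, tumors were excised and weighed against the vehicle group, and kidneys, livers and spleens were inspected.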

Data set [2] relates to Mus musculus. The data set can be described thus: Toxicity in C57BL/6 mouse xenografted with B16 cells assessed as adverse effects at 0.5 mg/kg, po administered for 1 week prior to tumor injection followed by treatment for additional 2 weeks relative to vehicle-treated control. Particulars: in vivo. In kind it is organism-based. Details: dose 0.5 mg/kg, route oral. The method in brief:
as §1

Data set [3] relates to Mus musculus. Description: Immunoenhancing activity in C57BL/6 mouse assessed as increase in peripheral blood WBC level at 0.5 mg/kg, po administered for 1 week by trypan blue exclusion method relative to vehicle-treated control. The data set is classed as functional. The method in brief:
(§2)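 Tumor-free normal mice were dosed for 1 week with test agent or vehicle. WBCs in peripheral blood and immune cells enriched from bone marrow and liver were counted by Trypan Blue exclusion and compared with the vehicle group. Columns are group means, bars SE, significance p ≤ 0.05.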

In data set [4] the test system is Mus musculus. Description: Immunoenhancing activity in C57BL/6 mouse assessed as increase in total immune cells in bone marrow at 0.5 mg/kg, po administered for 1 week by trypan blue exclusion method relative to vehicle-treated control. In kind it is functional. The method in brief: as §2
For data set [5], the system named is Mus musculus. Description: Immunoenhancing activity in C57BL/6 mouse assessed as increase in total immune cells in liver at 0.5 mg/kg, po administered for 1 week by trypan blue exclusion method relative to vehicle-treated control. The data set is classed as functional. An outline of the steps:
as §2

Data set [6] concerns Mus musculus. The data set can be described thus: Immunoenhancing activity in C57BL/6 mouse assessed as increase in immune subset cells in bone marrow at 0.5 mg/kg, po administered for 1 week by flow cytometric analysis relative to vehicle-treated control. The data set is classed as functional, organism-based. Details: dose 0.5 mg/kg.
In data set [7] the test system is Mus musculus. The data set can be described thus: Immunoenhancing activity in C57BL/6 mouse assessed as increase in immune subset cells in liver at 0.5 mg/kg, po administered for 1 week by flow cytometric analysis relative to vehicle-treated control. The data set is classed as functional, organism-based. Details: dose 0.5 mg/kg.
Data set [8] relates to Mus musculus. The data set can be described thus: Immunomodulatory activity in C57BL/6 mouse NK cells expressing NK1.1 and CD3 assessed as cell surface CD107a expression level at 0.5 mg/kg, po administered for 1 week by YAC1 co culture-based immunostaining analysis (reference value: 41.5%). In kind it is functional.
Data set [9] concerns Mus musculus. The data set can be described thus: Immunomodulatory activity in C57BL/6 mouse CD3-deficient NK cells expressing NK1.1 assessed as […]- and IL-18 induced IFNgamma level at 0.5 mg/kg, po administered for 1 week by flow cytometric analysis (reference value: 76.7%). In kind it is functional.
For data set [10], the system named is Mus musculus. Description: Toxicity in C57BL/6 mouse assessed as change in body weight at 0.5 mg/kg, po administered for 3 weeks relative to vehicle-treated control. The settings on record: in vivo, 504 h. The data set is classed as organism-based. Further details: dose 0.5 mg/kg, route oral. The method in brief:
(§3)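 Oral acute toxicity in normal mice dosed daily with test agent or vehicle for 3 weeks. Body, spleen and liver were inspected and weighed. Values are group means with n ≥ 4 and SE bars.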

Data set [11] relates to Mus musculus. Description: Toxicity in C57BL/6 mouse assessed as change in liver weight at 0.5 mg/kg, po administered for 3 weeks relative to vehicle-treated control. In kind it is organism-based. Particulars: in vivo, 504 h. Details: dose 0.5 mg/kg, route oral. The method in brief:
as §3

Data set [12] deals with Mus musculus. The data set can be described thus: Toxicity in C57BL/6 mouse assessed as change in spleen weight at 0.5 mg/kg, po administered for 3 weeks relative to vehicle-treated control. In kind it is organism-based. Further details: dose 0.5 mg/kg, route oral. Particulars: in vivo, 504 h. An outline of the steps: as §3
Data set [13] concerns B16. The data set can be described thus: Growth inhibition of mouse B16 cells at 10 uM after 24 to 96 hrs by trypan blue exclusion assay. In kind it is functional, cell-based.
Data set [14] relates to B16. Description: Induction of apoptosis in mouse B16 cells assessed as early apoptotic cells at 10 uM after 72 hrs by AnnexinV/PI staining-based flow cytometric analysis (reference value: 2.28%). The data set is classed as functional.
Data set [15] has as its system B16. Description: Induction of apoptosis in mouse B16 cells assessed as late apoptotic cells at 10 uM after 72 hrs by AnnexinV/PI staining-based flow cytometric analysis (reference value: 2.48%). The data set is classed as functional.
The test system of data set [16] is B16. The data set can be described thus: Induction of apoptosis in mouse B16 cells assessed as necrotic cells at 10 uM after 72 hrs by AnnexinV/PI staining-based flow cytometric analysis (reference value: 5.26%). In kind it is functional.
Data set [17] relates to B16. The data set can be described thus: Induction of apoptosis in mouse B16 cells assessed as viable cells at 10 uM after 72 hrs by AnnexinV/PI staining-based flow cytometric analysis (reference value: 90%). The data set is classed as functional. The settings on record: B16, 72 h, read-out: Activity.
Data set [18] relates to B16. The data set can be described thus: Induction of apoptosis in mouse B16 cells assessed as decrease in Bcl2 expression at 10 uM after 72 hrs by Western blot analysis. In kind it is functional, cell-based.

Turning to `CC(=O)Oc1cc2c(=O)oc3c(OC(C)=O)c(OC(C)=O)cc4c(=O)oc(c1OC(C)=O)c2c34` [ELLAGIC ACID TETRAACETATE], the inhibition in vivo at 0.5 mg/kg in data set [1] (read-out: GI) was determined as 70%. In addition, the Activity result is recorded as “Non-toxic” in data set [2]; 70% in data set [3]; 50% in data set [4]; 200% in data set [5]; 40.4% in data set [8]; 78.2% in data set [9]. Further, the Activity entry is listed as “Non-toxic” in data set [10]; “Non-toxic” in data set [11]; “Non-toxic” in data set [12]; 6.99% in [14]; 9.78% in data set [15]; 11.8% in data set [16]. Moreover, the result in data set [6] and in data set [7] was inactive. Moreover, in data set [13], the “growth inhibition (GI)” value was “Active”. In addition, in data set [17], the viability at 10 µM was determined as 71.4%. For the same compound, in [18], the outcome was Active.
Consider `O=c1oc2c(O)c(O)cc3c(=O)oc4c(O)c(O)cc1c4c23` [ELLAGIC ACID], for which the “growth inhibition (GI)” value in [1] was “inactive”. In addition, the Activity entry in data set [2] is on record as “Non-toxic”; in [8], 37.2%; in [9], 74.9%; in data set [10] it was “Non-toxic”; in data set [11], “Non-toxic”; in data set [12], “Non-toxic”. Further, the Activity in data set [14] is on record as 4.33%; in data set [15] it was 6.84%; in [16], 4.95%. Besides, the result in data set [4], in data set [5], in [6] and in data set [7] was inactive. Besides, the “growth inhibition (GI)” value in data set [13] is “Active”. Also, in [17], the viability at 10 µM worked out at 83.9%. Further, the outcome in data set [18] was Active.
